Assays:
Design in all cases: dose 5 mg/kg, dosed compound name [14C]CS-1036, route oral
Settings in all cases: in vivo
Aorta = assay: Drug uptake in albino F344/DuCrlCrlj rat aorta assessed as ng equivalent of CS-1036 at 5 mg/kg, po after 4 hrs by liquid scintillation counting; type: ADME, organism-based
Blood [1] = assay: Drug uptake in albino F344/DuCrlCrlj rat blood assessed as ng equivalent of CS-1036 at 5 mg/kg, po after 4 hrs by liquid scintillation counting; type: ADME, organism-based
Method in brief: (§1)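 Male F344/DuCrlCrlj rats (159–167 g; n = 3 per time point) received a single oral dose of [14C]CS-1036 at 5 mg/kg. Blood was taken from the abdominal aorta at 1, 4, 8, 24, 72, 168 and 336 h. Radioactivity was counted by LSC with external-standard efficiency correction. Results were converted to ng equivalent of CS-1036/ml using specific activity and sample volume, and reported as mean + S.D.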

Blood [2] = assay: Drug uptake in albino F344/DuCrlCrlj rat blood assessed as ng equivalent of CS-1036 at 5 mg/kg, po after 24 hrs by liquid scintillation counting; type: ADME, organism-based; method in brief: as §1
[3] = Drug uptake in albino F344/DuCrlCrlj rat testis assessed as ng equivalent of CS-1036 at 5 mg/kg, po after 8 hrs by liquid scintillation counting; type: ADME, organism-based
Stomach [4] = assay: Drug uptake in albino F344/DuCrlCrlj rat stomach assessed as ng equivalent of CS-1036 at 5 mg/kg, po after 168 hrs by liquid scintillation counting; type: ADME, organism-based
[5] = Drug uptake in albino F344/DuCrlCrlj rat bone marrow at 5 mg/kg, po after 24 hrs by liquid scintillation counting; type: ADME, organism-based
[6] = Drug uptake in albino F344/DuCrlCrlj rat thyroid gland assessed as ng equivalent of CS-1036 at 5 mg/kg, po after 8 hrs by liquid scintillation counting; type: ADME, organism-based
[7] = Drug uptake in albino F344/DuCrlCrlj rat mandibular gland assessed as ng equivalent of CS-1036 at 5 mg/kg, po after 8 hrs by liquid scintillation counting; type: ADME, organism-based
[8] = Drug uptake in albino F344/DuCrlCrlj rat thyroid gland assessed as ng equivalent of CS-1036 at 5 mg/kg, po after 4 hrs by liquid scintillation counting; type: ADME, organism-based
[9] = Drug uptake in albino F344/DuCrlCrlj rat testis at 5 mg/kg, po after 24 hrs by liquid scintillation counting; type: ADME, organism-based
[10] = Drug uptake in albino F344/DuCrlCrlj rat trachea assessed as ng equivalent of CS-1036 at 5 mg/kg, po after 8 hrs by liquid scintillation counting; type: ADME, organism-based
[11] = Drug uptake in albino F344/DuCrlCrlj rat skeletal muscle at 5 mg/kg, po after 4 hrs by liquid scintillation counting; type: ADME, organism-based, Muscle tissue
Cerebellum = assay: Drug uptake in albino F344/DuCrlCrlj rat cerebellum at 5 mg/kg, po after 8 hrs by liquid scintillation counting; type: ADME, organism-based
[12] = Drug uptake in albino F344/DuCrlCrlj rat bone marrow at 5 mg/kg, po after 72 hrs by liquid scintillation counting; type: ADME, organism-based
Stomach [13] = assay: Drug uptake in albino F344/DuCrlCrlj rat stomach assessed as ng equivalent of CS-1036 at 5 mg/kg, po after 4 hrs by liquid scintillation counting; type: ADME, organism-based
Spleen = assay: Drug uptake in albino F344/DuCrlCrlj rat spleen at 5 mg/kg, po after 336 hrs by liquid scintillation counting; type: ADME, organism-based
Zone of skin [14] = assay: Drug uptake in albino F344/DuCrlCrlj rat skin assessed as ng equivalent of CS-1036 at 5 mg/kg, po after 8 hrs by liquid scintillation counting; type: ADME, organism-based
[15] = Drug uptake in albino F344/DuCrlCrlj rat mandibular gland assessed as ng equivalent of CS-1036 at 5 mg/kg, po after 72 hrs by liquid scintillation counting; type: ADME, organism-based
[16] = Drug uptake in albino F344/DuCrlCrlj rat mandibular gland at 5 mg/kg, po after 4 hrs by liquid scintillation counting; type: ADME, organism-based
Liver [17] = assay: Drug uptake in albino F344/DuCrlCrlj rat liver at 5 mg/kg, po after 24 hrs by liquid scintillation counting; type: ADME, organism-based
Harderian gland [18] = assay: Drug uptake in albino F344/DuCrlCrlj rat harderian gland assessed as ng equivalent of CS-1036 at 5 mg/kg, po after 24 hrs by liquid scintillation counting; type: ADME, organism-based
[19] = Drug uptake in albino F344/DuCrlCrlj rat epididymis assessed as ng equivalent of CS-1036 at 5 mg/kg, po after 8 hrs by liquid scintillation counting; type: ADME, organism-based
Blood [20] = assay: Drug uptake in albino F344/DuCrlCrlj rat blood assessed as ng equivalent of CS-1036 at 5 mg/kg, po after 72 hrs by liquid scintillation counting; type: ADME, organism-based; method in brief: as §1
Liver [21] = assay: Drug uptake in albino F344/DuCrlCrlj rat liver at 5 mg/kg, po after 168 hrs by liquid scintillation counting; type: ADME, organism-based
Harderian gland [22] = assay: Drug uptake in albino F344/DuCrlCrlj rat harderian gland assessed as ng equivalent of CS-1036 at 5 mg/kg, po after 4 hrs by liquid scintillation counting; type: ADME, organism-based
[23] = Drug uptake in albino F344/DuCrlCrlj rat trachea at 5 mg/kg, po after 4 hrs by liquid scintillation counting; type: ADME, organism-based
Small intestine = assay: Drug uptake in albino F344/DuCrlCrlj rat small intestine at 5 mg/kg, po after 168 hrs by liquid scintillation counting; type: ADME, organism-based
Plasma = assay: Drug uptake in albino F344/DuCrlCrlj rat plasma assessed as ng equivalent of CS-1036 at 5 mg/kg, po after 8 hrs by liquid scintillation counting; type: ADME, organism-based
Zone of skin [24] = assay: Drug uptake in albino F344/DuCrlCrlj rat skin at 5 mg/kg, po after 8 hrs by liquid scintillation counting; type: ADME, organism-based
Thymus = assay: Drug uptake in albino F344/DuCrlCrlj rat thymus at 5 mg/kg, po after 24 hrs by liquid scintillation counting; type: ADME, organism-based
Blood [25] = assay: Drug uptake in albino F344/DuCrlCrlj rat blood assessed as ng equivalent of CS-1036 at 5 mg/kg, po after 8 hrs by liquid scintillation counting; type: ADME, organism-based; method in brief: as §1
[26] = Drug uptake in albino F344/DuCrlCrlj rat urinary bladder assessed as ng equivalent of CS-1036 at 5 mg/kg, po after 24 hrs by liquid scintillation counting; type: ADME, organism-based
Zone of skin [27] = assay: Drug uptake in albino F344/DuCrlCrlj rat skin at 5 mg/kg, po after 1 hr by liquid scintillation counting; type: ADME, organism-based
Large intestine [28] = assay: Drug uptake in albino F344/DuCrlCrlj rat large intestine at 5 mg/kg, po after 4 hrs by liquid scintillation counting; type: ADME, organism-based
Harderian gland [29] = assay: Drug uptake in albino F344/DuCrlCrlj rat harderian gland assessed as ng equivalent of CS-1036 at 5 mg/kg, po after 1 hr by liquid scintillation counting; type: ADME, organism-based
Large intestine [30] = assay: Drug uptake in albino F344/DuCrlCrlj rat large intestine assessed as ng equivalent of CS-1036 at 5 mg/kg, po after 336 hrs by liquid scintillation counting; type: ADME, organism-based
Liver [31] = assay: Drug uptake in albino F344/DuCrlCrlj rat liver at 5 mg/kg, po after 336 hrs by liquid scintillation counting; type: ADME, organism-based

C[C@H]1O[C@@H](O[C@H]2[C@H](O)[C@@H](O)[C@@H](O[14C@H]3[14C@H](O)[14CH2]N[14C@@H]3[14CH2]O)O[C@@H]2CO)[C@H](O)[C@@H](O)[C@@H]1O gave a Radiolabel recovery (Aorta) of 13.3 ngequiv/g, a Radiolabel recovery (Blood [1]) of 16.3 ngequiv/ml and a Radiolabel recovery (Blood [2]) of 4 ngequiv/ml. The Radiolabel recovery [3] was 24.1 ngequiv/g, the Radiolabel recovery (Stomach [4]) was 11.2 ngequiv/g and the Radiolabel recovery [5] was 116 ngequiv/g. The Radiolabel recovery [6] was 57.2 ngequiv/g, the Radiolabel recovery [7] was 24 ngequiv/g and the Radiolabel recovery [8] was 21.4 ngequiv/g. For the same compound, the Radiolabel recovery [9] was 31.4 ngequiv/g, the Radiolabel recovery [10] was 17.8 ngequiv/g and the Radiolabel recovery [11] was 41.4 ngequiv/g. For the same compound, the Radiolabel recovery (Cerebellum) was 8.3 ngequiv/g, the Radiolabel recovery [12] was 98.9 ngequiv/g and the Radiolabel recovery (Stomach [13]) was 41 ngequiv/g. The Radiolabel recovery (Spleen) was 7.81 ngequiv/g, the Radiolabel recovery (Zone of skin [14]) was 71.6 ngequiv/g and the Radiolabel recovery [15] was 9.5 ngequiv/g. It also gave a Radiolabel recovery [16] of 51.1 ngequiv/g, a Radiolabel recovery (Liver [17]) of 266 ngequiv/g and a Radiolabel recovery (Harderian gland [18]) of 88 ngequiv/g. The Radiolabel recovery [19] was 37.8 ngequiv/g, the Radiolabel recovery (Blood [20]) was 6.6 ngequiv/ml and the Radiolabel recovery (Liver [21]) was 14.3 ngequiv/g. The Radiolabel recovery (Harderian gland [22]) was 5.1 ngequiv/g, the Radiolabel recovery [23] was 31.1 ngequiv/g and the Radiolabel recovery (Small intestine) was 13 ngequiv/g. For the same compound, the Radiolabel recovery (Plasma) was 10.8 ngequiv/ml, the Radiolabel recovery (Zone of skin [24]) was 60.3 ngequiv/g and the Radiolabel recovery (Thymus) was 53.3 ngequiv/g. The Radiolabel recovery (Blood [25]) was 6.5 ngequiv/ml, the Radiolabel recovery [26] was 8.6 ngequiv/g and the Radiolabel recovery (Zone of skin [27]) was 38.3 ngequiv/g. The Radiolabel recovery (Large intestine [28]) was 5930 ngequiv/g, the Radiolabel recovery (Harderian gland [29]) was 4.3 ngequiv/g and the Radiolabel recovery (Large intestine [30]) was 6.02 ngequiv/g. It also gave a Radiolabel recovery (Liver [31]) of 7.76 ngequiv/g.
